Data set [1] relates to HepG2. The data set is described as follows: Antiproliferative activity against human HepG2 cells after 24 hrs by MTT assay. The format is functional, cell-based. The following applies: HepG2, 24 h. In a few lines:
(§1)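 MTT assay. 1 × 10⁴ cells per well were plated and incubated 24 h before dye was added (20 µL of 5 mg/mL MTT in PBS per well), then incubated until a purple precipitate formed. Precipitate dissolved in 150 µL DMSO after medium removal, then absorbance read.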

A further data set deals with K562. The data set can be described thus: Antiproliferative activity against human K562 cells after 24 hrs by MTT assay. The format is functional, cell-based. To be noted: K562, 24 h. In a few lines:
as §1
A general note: Tetrazolium dyes change colour on reduction, which living cells bring about.

The next data set concerns SK-OV-3. The data set can be described thus: Antiproliferative activity against human SKOV3 cells after 24 hrs by MTT assay. The format is functional, cell-based. To be noted: SK-OV-3, 24 h. In a few lines:
as §1

Another data set relates to HCT-116. The data set is described as follows: Antiproliferative activity against human HCT116 cells after 24 hrs by MTT assay. The following applies: HCT-116, 24 h. The format is functional, cell-based. In a few lines: as §1
A further data set deals with HT-29. The data set is described as follows: Antiproliferative activity against human HT-29 cells after 24 hrs by MTT assay. The format is functional, cell-based. To be noted: HT-29, 24 h. An outline of the steps: as §1
For the next data set, the system named is SW-620. The data set can be described thus: Antiproliferative activity against human SW620 cells after 24 hrs by MTT assay. The format is functional, cell-based. The following applies: SW-620, 24 h. In a few lines:
as §1

The subject of data set [2] is HepG2. The data set can be described thus: Inhibition of alpha-tubulin in human HepG2 cells assessed as decrease in microtubule formation at 1 uM after 24 hrs by DAPI staining-based immunofluorescence analysis. Type of data set: cell-based.
Data set [3] has as its system HepG2. The data set is described as follows: Inhibition of alpha-tubulin in human HepG2 cells assessed as decrease in spindle formation at 1 uM after 24 hrs by DAPI staining-based immunofluorescence analysis. The format is cell-based.
Data set [4] has as its system HepG2. The data set can be described thus: Cell cycle arrest in human HepG2 cells assessed as accumulation at G1 phase at 1.25 uM after 8 hrs by propidium iodide staining-based flow cytometric analysis (reference value: 49.86%). The format is functional. In general terms: Flow cytometry measures light scatter and fluorescence of single cells or particles in a stream.

The subject of data set [5] is HepG2. The data set can be described thus: Cell cycle arrest in human HepG2 cells assessed as accumulation at S phase at 1.25 uM after 8 hrs by propidium iodide staining-based flow cytometric analysis (reference value: 32.43%). The format is functional.
Data set [6] has as its system HepG2. The data set is described as follows: Cell cycle arrest in human HepG2 cells assessed as accumulation at G2/M phase at 1.25 uM after 8 hrs by propidium iodide staining-based flow cytometric analysis (reference value: 17.72%). The format is functional.
For data set [7], the system named is HepG2. The data set can be described thus: Cell cycle arrest in human HepG2 cells assessed as accumulation at G1 phase at 2.5 uM after 8 hrs by propidium iodide staining-based flow cytometric analysis (reference value: 49.86%). Type of data set: functional.
Data set [8] relates to HepG2. The data set is described as follows: Cell cycle arrest in human HepG2 cells assessed as accumulation at S phase at 2.5 uM after 8 hrs by propidium iodide staining-based flow cytometric analysis (reference value: 32.43%). Type of data set: functional.
Data set [9] has as its system HepG2. The data set can be described thus: Cell cycle arrest in human HepG2 cells assessed as accumulation at G2/M phase at 2.5 uM after 8 hrs by propidium iodide staining-based flow cytometric analysis (reference value: 17.72%). The format is functional.
The subject of data set [10] is HepG2. The data set can be described thus: Cell cycle arrest in human HepG2 cells assessed as accumulation at G1 phase at 5 uM after 8 hrs by propidium iodide staining-based flow cytometric analysis (reference value: 49.86%). The format is functional.
The next data set relates to A549. The data set can be described thus: Antitumor activity against human A549 cells xenografted in BALB/c mouse assessed as tumor growth inhibition at 20 mg/kg, iv administered at intervals of 2 days for 18 days relative to control. Type of data set: functional. The following applies: read-out: GI. An outline of the steps: (§2)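 Nude mice received 1 × 10⁷ A549 cells in 0.1 mL DMEM subcutaneously in the right gluteal region. At 100 mm³ tumour volume, 24 mice were randomised into four groups (n = 6). Test groups got 20 mg/kg in 0.2 mL physiological saline by tail vein every 2 days for 18 days. Vehicle control got saline; cisplatin 5 mg/kg weekly served as positive control. Tumour growth and body weight tracked; two-sided Student's t test.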
For orientation: In xenograft studies the graft and the host belong to different species.

The next data set deals with Mus musculus. The data set can be described thus: Toxicity in BALB/c mouse bearing human A549 cells assessed as decrease in body weight at 20 mg/kg, iv administered at intervals of 2 days for 18 days. Type of data set: organism-based. Also on record: dose 20 mg/kg, route intravenous. The following applies: in vivo. An outline of the steps: as §2
Data set [11] has as its system HepG2. The data set is described as follows: Cell cycle arrest in human HepG2 cells assessed as accumulation at 5 uM after 8 hrs by propidium iodide staining-based flow cytometric analysis (reference value: 17.72%).
The subject of data set [12] is HepG2. The data set is described as follows: Cell cycle arrest in human HepG2 cells assessed as accumulation at G2/M phase at 5 uM after 8 hrs by propidium iodide staining-based flow cytometric analysis (reference value: […]).

Calls of active or inactive are those of the source. The calls are words filed in the database; no cut-off is given here.

Experimental findings from ChEMBL document CHEMBL2040816, “Design, synthesis, and structure-activity relationship studies of novel millepachine derivatives as potent antiproliferative agents” (Eur J Med Chem, 2012) are described below.

As usually defined, the IC50 is the concentration needed to halve the response being measured. On to `COc1ccc(C(=O)/C=C/c2ccc(Cl)c(Cl)c2)c2c1C=CC(C)(C)O2`, for which the half-maximal inhibitory concentration (IC50) in the data set on HepG2 [1] is over 10 µM; in the data set on K562 it was 9.03 µM; with SK-OV-3, 9.94 µM; in the data set with HCT-116 it was 9.44 µM; in the data set on HT-29, 7.58 µM; with SW-620 it was 7.7 µM.

For the compound `COc1ccc(C(=O)/C=C/c2cc(OC)c(OC)c(OC)c2)c2c1C=CC(C)(C)O2`, the 50% inhibitory concentration (IC50) in the data set on HepG2 [1] is over 10 µM; with K562, over 10 µM; in the data set with SK-OV-3 it was 9.7 µM; in the data set with HCT-116, 7.65 µM; with HT-29, over 10 µM; with SW-620, 9.15 µM.

In the case of `COc1ccc(C(=O)/C=C/c2ccc(C(F)(F)F)cc2)c2c1C=CC(C)(C)O2`, the IC50 with HepG2 [1], in the data set on K562, with SK-OV-3, with HCT-116, in the data set with HT-29 and with SW-620 was over 10 µM each time.

For `COc1ccc(C(=O)/C=C/c2ccc(-c3ccccc3)cc2)c2c1C=CC(C)(C)O2`, the IC50 with HepG2 [1], with K562, in the data set with SK-OV-3, in the data set with HCT-116, with HT-29 and in the data set with SW-620 was over 10 µM each time.

Take `COc1ccc(/C=C/C(=O)c2ccc(OC)c3c2OC(C)(C)C=C3)c(F)c1`: the concentration for half-maximal inhibition (IC50) was 7.56 µM in the data set with HepG2 [1]; over 10 µM in the data set with K562; 4.88 µM in the data set on SK-OV-3; over 10 µM with HCT-116; over 10 µM with HT-29; 6.57 µM with SW-620.

With `COc1cccc(/C=C/C(=O)c2ccc(OC)c3c2OC(C)(C)C=C3)c1`, the IC50 was over 10 µM in the data set on HepG2 [1]; over 10 µM in the data set with K562; 9.36 µM with SK-OV-3; over 10 µM with HCT-116; over 10 µM in the data set on HT-29; over 10 µM with SW-620.

In the case of `COc1ccc(C(=O)/C=C/c2ccccc2Cl)c2c1C=CC(C)(C)O2`, the 50% inhibitory concentration (IC50) with HepG2 [1], in the data set on K562, in the data set with SK-OV-3, in the data set on HCT-116, with HT-29 and in the data set with SW-620 was over 10 µM each time.

With `COc1ccc(C(=O)/C=C/c2cccc([N+](=O)[O-])c2)c2c1C=CC(C)(C)O2`, the IC50 in the data set with HepG2 [1] worked out at 2.83 µM; in the data set on K562, 5.87 µM; with SK-OV-3, 9.72 µM; with HCT-116, 8.05 µM; in the data set on HT-29, 4.26 µM; in the data set with SW-620 it was 4.09 µM.

For the compound `CCN(CC)c1ccc(/C=C/C(=O)c2ccc(OC)c3c2OC(C)(C)C=C3)cc1`, the half-inhibitory concentration (IC50) in the data set with HepG2 [1] came out at 0.59 µM; in the data set with K562 it was 0.79 µM; with SK-OV-3, 0.61 µM; in the data set on HCT-116, 0.62 µM; in the data set with HT-29, 0.55 µM; in the data set with SW-620, 0.67 µM. Besides, the inhibition entry with HepG2 [2] and in the data set with HepG2 [3] was “Active” each time. Also, the Activity with HepG2 [4] was found to be 40.67%; in the data set with HepG2 [5], 16.77%; in the data set on HepG2 [6], 42.55%; in the data set with HepG2 [7] it was 4.49%; with HepG2 [8], 17.17%; in the data set on HepG2 [9] it was 78.35%. Moreover, the Activity is on record as 0% in the data set on HepG2 [10], “Non-toxic” in the data set on Mus musculus, 9.99% with HepG2 [11] and 90.01% in the data set with HepG2 [12]. Further, in the data set with A549, the inhibition in vivo at 20 mg/kg was 84.1%.

Turning to `COc1ccc(/C=C/C(=O)c2ccc(OC)c3c2OC(C)(C)C=C3)cc1` [MILLEPACHINE], the IC50 in the data set with HepG2 [1] stood at 1.51 µM; in the data set on K562, 4.56 µM; with SK-OV-3, 2.36 µM; in the data set on HCT-116, 4.66 µM; in the data set on HT-29, 3.29 µM; with SW-620 it was 0.76 µM. Also, the inhibition entry with HepG2 [2] and in the data set with HepG2 [3] was “Active” each time. The Activity with HepG2 [4] came out at 10.34%; in the data set with HepG2 [5], 20.35%; with HepG2 [6], 69.31%; in the data set with HepG2 [7] it was 2.64%; in the data set on HepG2 [8], 17.71%; with HepG2 [9], 79.65%. In addition, the Activity in the data set with HepG2 [10] is reported as 0.66%; in the data set on Mus musculus, “Non-toxic”; in the data set on HepG2 [11] it was 91.65%; in the data set on HepG2 [12], 7.68%. The inhibition in vivo at 20 mg/kg with A549 stood at 69.4%.

Regarding `COc1ccc(C(=O)/C=C/c2cccs2)c2c1C=CC(C)(C)O2`, the concentration for half-maximal inhibition (IC50) with HepG2 [1], in the data set with K562, with SK-OV-3, with HCT-116, in the data set with HT-29 and in the data set on SW-620 was over 10 µM each time.

For `COc1ccccc1/C=C/C(=O)c1ccc(OC)c2c1OC(C)(C)C=C2`, the IC50 with HepG2 [1], with K562, with SK-OV-3, in the data set with HCT-116, in the data set with HT-29 and in the data set with SW-620 was over 10 µM in each case.

Turning to `COc1ccc(C(=O)/C=C/c2ccc(Cl)cc2)c2c1C=CC(C)(C)O2`, the IC50 with HepG2 [1], in the data set on K562, in the data set on SK-OV-3, in the data set on HCT-116, with HT-29 and in the data set on SW-620 was over 10 µM in each case.

On to `COc1ccc(C(=O)/C=C/c2cccc(F)c2)c2c1C=CC(C)(C)O2`, for which the 50% inhibitory concentration (IC50) with HepG2 [1], with K562, in the data set on SK-OV-3, in the data set with HCT-116, in the data set with HT-29 and with SW-620 was over 10 µM each time.

In the case of `COc1ccc(C(=O)/C=C/c2ccc(N(c3ccccc3)c3ccccc3)cc2)c2c1C=CC(C)(C)O2`, the 50% inhibitory concentration (IC50) in the data set with HepG2 [1], with K562, with SK-OV-3, with HCT-116, in the data set on HT-29 and in the data set on SW-620 was over 10 µM each time.
